Reference: ChEMBL document CHEMBL4152262, “Design, synthesis and evaluation of novel multi-target-directed ligands for treatment of Alzheimer's disease based on coumarin and lipoic acid scaffolds” (Eur J Med Chem, 2018)
Calls of active or inactive are those of the source. No cut-off for these calls is given here.

Assays:
PC-12 [1] = experiment: Neuroprotection against H2O2-induced cell death in rat PC12 cells assessed as cell viability at 50 uM preincubated for 3 hrs followed by H2O2 stimulation measured after 2 hrs by MTT assay (reference value: 25.2 to 41.8%); format: functional; conditions: read-out: Activity
Cholinesterase = Cholinesterase (Equus caballus, UniProt P81908); experiment: Inhibition of equine serum BuChE using butyrylthiocholine iodide as substrate pretreated for 5 mins followed by substrate addition by Ellman's method
Method in brief: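 Ellman assay with horse serum BuChE (5 IU/mL) in 0.1 M phosphate buffer pH 8.0 with DTNB. Compound was preincubated with enzyme 5 min, then butyrylthiocholine iodide was added. Absorbance read at 412 nm. IC50 from a log concentration vs % inhibition curve; triplicate runs.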

[2] = biological target: Amyloid-beta precursor protein (Homo sapiens) (UniProt P05067); experiment: Inhibition of amyloid beta (1 to 42) (unknown origin) self-induced aggregation at 100 uM incubated for 48 hrs by thioflavin-T fluorescence assay relative to control
Acetylcholinesterase [3] = biological target: T1, Acetylcholinesterase (Electrophorus electricus, UniProt O42275); experiment: Inhibition of electric eel AChE using acetylthiocholine iodide as substrate pretreated for 5 mins followed by substrate addition by Ellman's method
PC-12 [4] = experiment: Inhibition of H2O2-induced ROS generation in rat PC12 cells preincubated for 6 hrs followed by H2O2 addition measured after 18 hrs by DCFH-DA staining based fluorimetric method; format: functional, cell-based
Method in brief: (§1)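 PC12 cells at 1×10^4/well in RPMI with 10% FBS and penicillin/streptomycin, 24 h at 37 °C, 5% CO2. Test samples (1, 5, 10, 50 µM; ≤0.5% DMSO) for 6 h, PBS wash, then H2O2 150 µM for 18 h. Loaded with 10 µM DCFH-DA for 30 min at 37 °C in the dark, washed twice. DCF fluorescence read at ex 485/em 528 nm as % of untreated control. Three independent experiments, mean ± SEM.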

SH-SY5Y = experiment: Inhibition of amyloid beta (1 to 42) (unknown origin)-induced cell death in human SH-SY5Y cells assessed as cell viability at 10 uM preincubated for 3 hrs followed by amyloid beta (1 to 42) addition measured after 24 hrs by MTT assay relative to control; format: functional; conditions: read-out: Activity
Method in brief: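 SH-SY5Y cells grown in DMEM with 10% FBS, 1% L-glutamine and antibiotics, seeded at 5×10^3/well. Pretreated 3 h with compound (10 or 50 µM), then Aβ1-42 10 µM added for 24 h. MTT, formazan dissolved in DMSO, A570. Viability as blank-corrected % of untreated control; three independent experiments, mean ± SEM.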

PC-12 [5] = experiment: Cytotoxicity against rat PC12 cells assessed as effect on cell viability at 1 to 50 uM by MTT assay; format: cell-based; conditions: pc-12, 50 µM
PC-12 [6] = experiment: Neuroprotection against H2O2-induced cell death in rat PC12 cells assessed as cell viability at 0.1 uM preincubated for 3 hrs followed by H2O2 stimulation measured after 2 hrs by MTT assay (reference value: 25.2 to 41.8%); format: functional; conditions: read-out: Activity
[7] = Metal chelating activity assessed as compound-Fe2+ complex formation at 20 uM after 30 mins by UV-visible spectrophotometric analysis
Method in brief: (§2)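 Compound (final 20 µM in methanol) mixed with metal salt (CuCl2, FeSO4, ZnCl2, AlCl3, MgCl2 or CaCl2, final 20 µM in methanol). After 30 min at room temperature, UV spectra recorded from 200 to 500 nm in 1-cm quartz cells on a dual-beam spectrophotometer.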

PC-12 [8] = experiment: Inhibition of H2O2-induced ROS generation in rat PC12 cells assessed as intracellular ROS level at 10 uM preincubated for 6 hrs followed by H2O2 addition measured after 18 hrs by DCFH-DA staining based fluorimetric method relative to control; format: functional; parameters: scale not given: the % may be the effect or the level left; method in brief: as §1
PC-12 [9] = experiment: Inhibition of H2O2-induced ROS generation in rat PC12 cells assessed as intracellular ROS level at 50 uM preincubated for 6 hrs followed by H2O2 addition measured after 18 hrs by DCFH-DA staining based fluorimetric method relative to control; format: functional; parameters: scale not given: the % may be the effect or the level left; method in brief: as §1
PC-12 [10] = experiment: Neuroprotection against H2O2-induced cell death in rat PC12 cells assessed as cell viability at 1 uM preincubated for 3 hrs followed by H2O2 stimulation measured after 2 hrs by MTT assay (reference value: 25.2 to 41.8%); format: functional; conditions: read-out: Activity
[11] = Metal chelating activity assessed as compound-Mg2+ complex formation at 20 uM after 30 mins by UV-visible spectrophotometric analysis; method in brief: as §2
[12] = biological target: Acetylcholinesterase (Homo sapiens) (UniProt P22303); experiment: Potency index, ratio of compound effect to donepezil effect for inhibition of recombinant human AChE-induced amyloid beta (1 to 42) aggregation at 100 uM
Method in brief: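 Prefibrillated Aβ1-42 (prepared 72 h at 37 °C in PBS/1% ammonium hydroxide) was coincubated with human recombinant AChE (0.01 u/mL) in 0.05 M KP buffer pH 7.4, 37 °C, 48 h, with or without compound or donepezil at 100 µM. ThT added; fluorescence read at ex 448/em 490 nm. % inhibition from intensities with vs without inhibitor; three experiments.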

[13] = biological target: Amyloid-beta precursor protein (Homo sapiens) (UniProt P05067); experiment: Potency index, ratio of compound effect to donepezil effect for inhibition of amyloid beta (1 to 42) (unknown origin) self-induced aggregation at 100 uM
[14] = biological target: Acetylcholinesterase (Electrophorus electricus) (UniProt O42275); experiment: Mixed-type inhibition of electric eel AChE using varying levels of acetylthiocholine iodide as substrate pretreated for 5 mins followed by substrate addition by Lineweaver-Burk plot analysis
Method in brief: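 Electric eel AChE (5 IU/mL) by Ellman method in 0.1 M phosphate buffer pH 8.0 with DTNB. Inhibitor was preincubated 5 min, then acetylthiocholine iodide was added at different concentrations. Absorbance followed at 412 nm. Inhibition type from reciprocal Lineweaver-Burk plots; Ki from a secondary replot of slope vs inhibitor concentration.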

PC-12 [15] = experiment: Neuroprotection against H2O2-induced cell death in rat PC12 cells assessed as cell viability at 20 uM preincubated for 3 hrs followed by H2O2 stimulation measured after 2 hrs by MTT assay (reference value: 25.2 to 41.8%); format: functional; conditions: read-out: Activity
PC-12 [16] = experiment: Inhibition of H2O2-induced ROS generation in rat PC12 cells assessed as intracellular ROS level at 5 uM preincubated for 6 hrs followed by H2O2 addition measured after 18 hrs by DCFH-DA staining based fluorimetric method relative to control; format: functional; parameters: scale not given: the % may be the effect or the level left; method in brief: as §1
Acetylcholinesterase [17] = biological target: T1, Acetylcholinesterase; experiment: Non-competitive inhibition of electric eel AChE using varying levels of acetylthiocholine iodide as substrate pretreated for 5 mins followed by substrate addition by Lineweaver-Burk plot analysis
[18] = Metal chelating activity assessed as compound-Al3+ complex formation at 20 uM after 30 mins by UV-visible spectrophotometric analysis; method in brief: as §2
PC-12 [19] = experiment: Neuroprotection against H2O2-induced cell death in rat PC12 cells assessed as increase in cell viability preincubated for 3 hrs followed by H2O2 stimulation measured after 2 hrs by MTT assay; format: functional, cell-based
[20] = Metal chelating activity assessed as compound-Ca2+ complex formation at 20 uM after 30 mins by UV-visible spectrophotometric analysis; method in brief: as §2

Amyloid-beta precursor protein (Homo sapiens), sequence (P05067 whole entry): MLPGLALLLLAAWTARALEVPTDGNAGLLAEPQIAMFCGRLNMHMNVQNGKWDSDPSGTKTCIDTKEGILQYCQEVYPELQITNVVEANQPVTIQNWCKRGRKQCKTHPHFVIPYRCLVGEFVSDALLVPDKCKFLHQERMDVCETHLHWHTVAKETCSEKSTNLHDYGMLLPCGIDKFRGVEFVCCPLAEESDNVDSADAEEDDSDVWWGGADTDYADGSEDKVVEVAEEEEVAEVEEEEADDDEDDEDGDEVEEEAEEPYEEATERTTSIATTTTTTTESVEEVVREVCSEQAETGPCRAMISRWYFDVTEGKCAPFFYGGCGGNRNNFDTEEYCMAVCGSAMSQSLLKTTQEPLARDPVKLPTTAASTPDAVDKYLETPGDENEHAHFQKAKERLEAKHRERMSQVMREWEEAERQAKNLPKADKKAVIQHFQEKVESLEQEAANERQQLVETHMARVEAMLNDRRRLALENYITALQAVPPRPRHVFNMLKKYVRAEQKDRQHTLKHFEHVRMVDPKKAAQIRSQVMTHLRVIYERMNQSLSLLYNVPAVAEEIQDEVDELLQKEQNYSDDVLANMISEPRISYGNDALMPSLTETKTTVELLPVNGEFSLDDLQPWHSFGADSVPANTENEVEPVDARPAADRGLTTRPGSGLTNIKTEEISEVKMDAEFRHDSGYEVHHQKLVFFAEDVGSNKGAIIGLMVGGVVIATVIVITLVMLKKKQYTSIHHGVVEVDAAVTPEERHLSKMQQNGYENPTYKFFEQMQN
T1 sequence (O42275 whole entry): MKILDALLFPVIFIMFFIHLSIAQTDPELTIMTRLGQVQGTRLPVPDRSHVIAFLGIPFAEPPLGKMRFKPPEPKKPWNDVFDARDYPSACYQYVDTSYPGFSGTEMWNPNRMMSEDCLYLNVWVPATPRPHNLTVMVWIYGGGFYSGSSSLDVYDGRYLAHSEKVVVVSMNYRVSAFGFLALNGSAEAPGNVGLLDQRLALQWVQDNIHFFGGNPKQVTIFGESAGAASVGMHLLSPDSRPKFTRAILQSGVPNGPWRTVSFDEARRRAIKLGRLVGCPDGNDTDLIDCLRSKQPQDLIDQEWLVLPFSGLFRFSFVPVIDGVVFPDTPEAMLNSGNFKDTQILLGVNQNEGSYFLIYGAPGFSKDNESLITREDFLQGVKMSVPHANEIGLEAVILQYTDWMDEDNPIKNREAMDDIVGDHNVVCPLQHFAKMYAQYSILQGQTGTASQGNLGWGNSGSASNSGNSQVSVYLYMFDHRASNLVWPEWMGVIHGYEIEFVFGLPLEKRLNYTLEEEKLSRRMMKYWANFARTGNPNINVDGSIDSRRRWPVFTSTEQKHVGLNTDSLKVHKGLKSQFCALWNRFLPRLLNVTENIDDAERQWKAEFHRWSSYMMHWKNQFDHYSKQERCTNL
Acetylcholinesterase (Homo sapiens), sequence (P22303 whole entry): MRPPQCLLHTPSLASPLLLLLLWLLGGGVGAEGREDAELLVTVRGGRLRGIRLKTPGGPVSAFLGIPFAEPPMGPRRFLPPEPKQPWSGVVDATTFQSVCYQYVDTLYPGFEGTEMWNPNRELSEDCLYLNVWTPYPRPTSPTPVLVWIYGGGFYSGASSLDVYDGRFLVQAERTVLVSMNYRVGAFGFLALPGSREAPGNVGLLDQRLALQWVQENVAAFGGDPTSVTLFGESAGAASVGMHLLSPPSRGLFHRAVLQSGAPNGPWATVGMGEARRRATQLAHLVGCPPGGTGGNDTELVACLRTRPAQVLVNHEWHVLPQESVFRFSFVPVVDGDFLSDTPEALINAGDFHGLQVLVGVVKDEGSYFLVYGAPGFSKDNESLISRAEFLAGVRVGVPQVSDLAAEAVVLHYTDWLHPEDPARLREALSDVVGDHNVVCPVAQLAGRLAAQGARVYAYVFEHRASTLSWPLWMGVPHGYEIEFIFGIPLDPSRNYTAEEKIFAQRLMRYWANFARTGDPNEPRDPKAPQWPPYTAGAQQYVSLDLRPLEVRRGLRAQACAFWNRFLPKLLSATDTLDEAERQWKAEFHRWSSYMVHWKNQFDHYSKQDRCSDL
Cholinesterase, sequence (P81908 whole entry): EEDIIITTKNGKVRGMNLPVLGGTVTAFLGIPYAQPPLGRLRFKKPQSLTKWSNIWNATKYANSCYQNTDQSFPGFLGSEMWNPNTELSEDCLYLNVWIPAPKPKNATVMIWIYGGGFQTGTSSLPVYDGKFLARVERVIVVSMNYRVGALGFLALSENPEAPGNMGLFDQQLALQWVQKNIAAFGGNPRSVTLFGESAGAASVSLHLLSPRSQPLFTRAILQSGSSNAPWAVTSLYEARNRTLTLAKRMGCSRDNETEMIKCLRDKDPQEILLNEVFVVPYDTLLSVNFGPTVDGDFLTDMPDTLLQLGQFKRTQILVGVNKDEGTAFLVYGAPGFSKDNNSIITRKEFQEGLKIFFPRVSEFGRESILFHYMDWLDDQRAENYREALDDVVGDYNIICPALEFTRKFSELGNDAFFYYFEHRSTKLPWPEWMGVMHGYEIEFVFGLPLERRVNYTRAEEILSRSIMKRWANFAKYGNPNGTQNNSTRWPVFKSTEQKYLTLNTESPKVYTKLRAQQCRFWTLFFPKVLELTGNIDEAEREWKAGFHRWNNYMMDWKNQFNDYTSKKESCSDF
Acetylcholinesterase (Electrophorus electricus), sequence (O42275 24-633 limits assumed): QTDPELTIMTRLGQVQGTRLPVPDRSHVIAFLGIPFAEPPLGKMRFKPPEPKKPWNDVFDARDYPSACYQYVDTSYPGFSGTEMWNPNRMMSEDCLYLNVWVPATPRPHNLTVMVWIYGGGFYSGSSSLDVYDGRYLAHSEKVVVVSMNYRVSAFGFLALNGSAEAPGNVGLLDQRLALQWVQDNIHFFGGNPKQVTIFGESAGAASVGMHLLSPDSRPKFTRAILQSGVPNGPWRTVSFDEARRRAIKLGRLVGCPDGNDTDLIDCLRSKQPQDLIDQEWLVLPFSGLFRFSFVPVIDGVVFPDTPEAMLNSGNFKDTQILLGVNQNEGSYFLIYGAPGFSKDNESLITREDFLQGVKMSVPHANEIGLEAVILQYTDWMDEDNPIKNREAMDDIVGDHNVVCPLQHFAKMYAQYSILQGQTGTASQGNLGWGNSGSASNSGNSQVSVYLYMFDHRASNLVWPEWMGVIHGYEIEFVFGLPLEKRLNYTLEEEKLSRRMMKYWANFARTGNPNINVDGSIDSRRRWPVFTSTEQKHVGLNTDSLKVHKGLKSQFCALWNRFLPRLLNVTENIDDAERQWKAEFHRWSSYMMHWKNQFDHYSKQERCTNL

COc1ccc(-c2cc3ccc(OCCCn4cc(CNC(=O)CCCCC5CCSS5)nn4)cc3oc2=O)cc1OC (configuration not stated)
viability at 50 µM (PC-12 [1]): 49.5% | IC50 (Cholinesterase): 49.4 µM | inhibition [2]: 51.2% | IC50 (Acetylcholinesterase [3]): 16.4 µM | inhibition (PC-12 [4]): Dose-dependent effect | viability at 10 µM (SH-SY5Y): 64.7% | Activity (PC-12 [5]): Non-Toxic | viability at 0.1 µM (PC-12 [6]): 36.4% | Activity [7]: Active | Activity (PC-12 [8]): 43.04% | Activity (PC-12 [9]): 91.6% | viability at 1 µM (PC-12 [10]): 39.3% | Activity [11]: inactive | Ratio [12]: 2 | Ratio [13]: 2 | inhibition [14]: Active | viability at 20 µM (PC-12 [15]): 45.6% | Activity (PC-12 [16]): 79.32% | Ki (Acetylcholinesterase [17]): 6.91 µM | Activity [18]: inactive | Activity (PC-12 [19]): Dose-dependent effect | Activity [20]: inactive
